Consider 14 compounds from ChEMBL document CHEMBL1134345, “Coumarin and chromen-4-one analogues as tautomerase inhibitors of macrophage migration inhibitory factor: discovery and X-ray crystallography” (J Med Chem, 2001).

One assay concerns the target T1, Macrophage migration inhibitory factor (Homo sapiens, UniProt P14174).
T1 sequence (P14174 whole entry): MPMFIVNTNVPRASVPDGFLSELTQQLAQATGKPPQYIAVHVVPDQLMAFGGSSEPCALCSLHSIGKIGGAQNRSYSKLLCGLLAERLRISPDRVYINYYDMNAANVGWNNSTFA
Nature of the assay: Binding activity towards the active site of macrophage migration inhibitory factor (MIF).
Usually Kd stands for the free concentration of one partner at which half of the binding sites on the other are occupied at equilibrium, for simple one-to-one binding. The compound `CCCCCCSC[C@H](NC(=O)CC[C@H](N)C(=O)O)C(=O)NCC(=O)O` came in with a Kd of 2500 µM.

For the next assay, the target named is T1, Macrophage migration inhibitory factor. In words: Inhibitory activity against tautomerase macrophage migration inhibitory factor (MIF). The essentials: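 Recombinant human MIF at 4 ug/mL final, in sodium phosphate buffer pH 6.0. Inhibitors were added in DMSO (1% v/v final). The reaction was started with freshly made D-dopachrome (D-DOPA oxidized with periodate, 1:2) at 0.25–0.5 mM. The A475 decrease was followed for 10 min. Initial rates were corrected for the uncatalyzed rate without MIF. Ki came from three-dimensional nonlinear regression.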
What is called Ki is the equilibrium dissociation constant of an inhibitor or competing ligand from its target. Read a high Ki as a looser hold on the target. `O=C(O)/C=C/c1ccc(O)cc1F` returned a Ki of 2.6 µM.
Same read-out and setting: to `O=C(COC(=O)c1cc2ccccc2oc1=O)c1ccccc1` belongs 1.6 µM; to `N#Cc1cc2ccc(O)cc2oc1=O`, 2.9 µM.
Same read-out and setting: to `O=c1oc2cc(O)ccc2cc1-c1nc(-c2ccc3c(c2)OCO3)cs1` belongs 1.5 µM; to `CN(C)c1ccc(/C=C2\C(=O)Oc3ccccc3C2=O)cc1`, 6.2 µM.
Same read-out and setting: to `CC(=O)c1cc2ccc(O)cc2oc1=O` belongs 4.3 µM; to `O=c1oc2ccccc2cc1-c1csc(-c2cc3ccc(O)cc3oc2=O)n1`, 0.28 µM.
On to `CCOC(=O)CC(=O)c1cc2ccc(O)cc2oc1=O`, for which the Ki was determined as 5.8 µM.
As for `O=c1oc2cc(O)ccc2cc1-c1ccccc1`, the Ki came to 0.47 µM.
For orientation: IC50 means the concentration needed to halve the response being measured. Higher therefore signals lower potency. In turn, `CCCCCCSC[C@H](NC(=O)CC[C@H](N)C(=O)O)C(=O)NCC(=O)O` showed an IC50 of 3300 µM.
Compound `Cc1nc(-c2cc3ccc(O)cc3oc2=O)cs1` displayed a Ki of 2.1 µM.
On the same count and under the same terms, the same measure for `Cc1csc(-c2cc3ccc(O)cc3oc2=O)n1`: 3.1 µM.
Still for that read-out and setting: to `NC(=S)c1cc2ccc(O)cc2oc1=O` belongs 0.55 µM.
Take `CCCCCCS` [HEXANETHIOL]: the midpoint of inhibition, the IC50, lay at 17.4 µM.
